# Assay outcomes (PubChem)
# PTK2B oligo ant: Pyk2 (human) oligomerization antagonism. Q14289. Q293 cells, Pyk2 FERM NanoBiT luminescence; hits give low values. z-score (the deposit names both 25 µM and 10 µM). 99,000 compounds, 0.83% hits;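 active means Z-score of -3 or lower, scaled per plate to the spread of control and sample wells; inactive means z-score above -3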;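 further: negative z-score means lost luminescence so less FERM oligomerization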
# Target sequence (Q14289 whole entry, looked up): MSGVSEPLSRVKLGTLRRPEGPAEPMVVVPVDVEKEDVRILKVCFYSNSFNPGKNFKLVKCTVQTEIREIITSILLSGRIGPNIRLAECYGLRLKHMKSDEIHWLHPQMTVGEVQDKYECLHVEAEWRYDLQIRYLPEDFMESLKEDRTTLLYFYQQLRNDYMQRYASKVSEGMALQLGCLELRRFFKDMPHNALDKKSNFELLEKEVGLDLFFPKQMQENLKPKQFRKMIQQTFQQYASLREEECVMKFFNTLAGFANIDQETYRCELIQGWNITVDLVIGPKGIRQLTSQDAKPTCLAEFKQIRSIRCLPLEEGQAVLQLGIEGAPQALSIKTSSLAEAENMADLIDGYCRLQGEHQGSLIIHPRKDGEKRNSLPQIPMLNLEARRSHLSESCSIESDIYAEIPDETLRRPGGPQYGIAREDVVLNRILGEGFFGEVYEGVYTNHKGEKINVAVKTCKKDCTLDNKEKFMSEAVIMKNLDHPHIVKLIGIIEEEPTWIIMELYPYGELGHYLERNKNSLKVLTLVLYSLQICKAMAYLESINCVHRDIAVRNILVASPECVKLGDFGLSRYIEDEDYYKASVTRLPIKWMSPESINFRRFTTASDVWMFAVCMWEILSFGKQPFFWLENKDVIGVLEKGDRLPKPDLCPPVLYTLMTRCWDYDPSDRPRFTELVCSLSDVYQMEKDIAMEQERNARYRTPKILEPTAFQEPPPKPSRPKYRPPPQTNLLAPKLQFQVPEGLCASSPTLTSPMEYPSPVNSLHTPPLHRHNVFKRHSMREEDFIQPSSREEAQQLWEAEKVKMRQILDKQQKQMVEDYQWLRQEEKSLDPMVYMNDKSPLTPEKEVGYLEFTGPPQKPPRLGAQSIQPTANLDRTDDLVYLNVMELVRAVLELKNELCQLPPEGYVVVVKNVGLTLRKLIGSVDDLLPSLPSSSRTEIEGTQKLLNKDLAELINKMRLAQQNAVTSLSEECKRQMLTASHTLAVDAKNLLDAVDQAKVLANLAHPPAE
# AP ELISA ortho: orthogonal test for alternative complement pathway inhibitors. Human serum alternative complement pathway, LPS-coated ELISA, C3 deposition; tested in compound mixtures. inhibition, % at 5 µM. 62,000 compounds, 0.08% hits;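 active means inhibition above 30% in each of the two pooled mixtures holding the compound, so the lower value exceeds 30%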;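 further: 0% = serum in Mg-EGTA without compound and 100% = EDTA serum blank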
#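 Test system: human serum complement alternative pathway, C3 deposition onto LPS / Medium: Mg2+-EGTA GVB++ buffer containing human serum at 1:15 dilution / Probe or stimulus: Plate-bound LPS / Times: 1 h at 37 °C / Signal: ELISA with HRP anti-human C3 antibody, TMB substrate, absorbance 450 nm / Measure: percent inhibition / Repeats: two pool placements per compound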
# HePTP inh: human HePTP phosphatase inhibition; recombinant HePTP phosphatase activity, OD absorbance; inhibition, % at 20 µM; 110,000 compounds, 0.64% hits; in the data active means inhibition above about 50%;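 further: plate controls were vehicle for no effect and reference inhibitor for full effect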
# Plk1 PBD FP: inhibitors of human Plk1 polo box domain binding. Plk1 PBD phosphopeptide binding, fluorescence polarization. inhibition, %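 (tested at about 20 µM)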. 97,000 compounds, 0.13% hits; in the data active means inhibition above about 34%, passing the limit was not always enough
# HEK293 NFkB inh: lowers PMA/ionomycin-induced NF-kB signal in HEK293 cells | inhibition, % at 3 µM | HEK-293 NF-kB luciferase reporter, luminescence | 62,000 compounds, 0.21% hits | AID 465;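 active means inhibition above the mean of all tested compounds plus 3 SD, cut at about 40% in these data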;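 further: 0% = stimulated DMSO wells and 100% = 10 µM reference inhibitor 5653914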
#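 Timing: 1 h pretreatment, 16 h stimulation, 37 °C; system: HEK-293 cells with stable firefly luciferase reporter driven by four HIV NF-kB elements; doses: 3 µM once, 0.30% DMSO; measured by: luciferase luminescence; control set: DMSO and 10 µM reference inhibitor; repeats: single test; reagent: PMA plus ionomycin mix as NF-kB-activating stimulus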
# PLK1 inh: PLK1 (human) kinase inhibition; P53350; AID 619; recombinant PLK1 kinase, TR-FRET peptide phosphorylation; 97,000 compounds, 0.53% hits; inhibition, % at 10 µM;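 active means inhibition of 50% or more in the single-concentration screen; inactive means inhibition below 50%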;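 further: 0% = DMSO max control and 100% = H-89 dihydrochloride min control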
# Numbers without * were called inactive; . = not tested or not shown. Rows were chosen to be rich in hits. Some 1.5% of all compounds tested hit in one or more screens of this group.
SMILES,PTK2B oligo ant,AP ELISA ortho,HePTP inh,Plk1 PBD FP,HEK293 NFkB inh,PLK1 inh
c1ccc(-n2cnc3cc(NCc4ccccn4)ccc32)cc1,-3.42*,-4.8,25.3,12.4,-6.3,-4.6
O=C(O)c1ccc(Oc2ccc3c(c2)C(=O)N(c2ccc([N+](=O)[O-])cc2)C3=O)cc1,.,.,3.2,.,.,.
CCOc1ccc(-c2csc(-c3cc4ccccc4oc3=O)n2)cc1,.,.,2.9,.,.,.
CN(CC(=O)Nc1nccs1)S(=O)(=O)c1ccc(F)cc1,-0.58,0.9,-6.2,0.6,8.6,53.4*
COc1cccc(-c2nnc(SCC(=O)Nc3cc(C)on3)n2C)c1,0.81,.,.,-5.3,.,-5.4
O=C(c1sc2ccccc2c1Cl)N1CCN(c2cccc(C(F)(F)F)c2)CC1,.,.,-8.5,.,.,.
O=c1[nH]c(=O)n(Cc2ccco2)c2c1C(C(F)(F)F)(C(F)(F)F)N=C(C1CCCCC1)N2,-1.43,-5.6,10.3,-4.0,18.0,-16.0
CCCc1nnc(NC(=O)c2ccc(N3C(=O)C4C5C=CC(C5)C4C3=O)cc2)s1 (centres undefined),-3.23*,.,.,-11.8,.,9.6
CCN1CCN(CC(=O)NC2CCCCC2)C(=O)C1=O,.,12.9,3.9,-13.0,2.2,-2.5
Cc1cc(C)c(S(=O)(=O)NCC2CCCO2)c(C)c1 (centres undefined),.,.,-2.4,.,.,.
COc1cccc(C(=O)N(Cc2ccc3c(c2)OCO3)Cc2nc3ccccc3c(=O)[nH]2)c1,-3.44*,5.8,14.4,9.5,9.4,-9.0
CC1(C)C2(C#N)C(N)=NC3(OCCO3)C12C#N (centres undefined),-0.02,.,.,8.8,.,-15.0
COC(=O)CSc1nc(C)cc(Oc2ccccc2)n1,.,13.8,10.1,-3.9,18.1,58.8*
Cc1cccc(-c2nc(CS(=O)CC(=O)N3CCCCC3)c(C)o2)c1 (centres undefined),.,22.9,-0.8,-6.5,13.5,65.7*
COc1ccc(S(=O)(=O)NCC(C)C)cc1Br,.,.,-10.0,.,.,.
CCc1ccc(NC2=C(Cl)C(=O)N(c3ccccc3C)C2=O)cc1,.,.,10.3,.,.,.
Cc1cc(Nc2cccc(Cl)c2)n2ncnc2n1,.,15.3,-0.6,.,23.2,.
COc1ccc(N(CC(=O)Nc2ccccc2)S(C)(=O)=O)c(OC)c1,.,.,4.8,.,.,.
CC(C)CC(NC(=O)/C(=C/c1ccccc1F)NC(=O)c1ccccc1)C(=O)O (centres undefined),.,.,1.9,.,.,.
CCOC(=O)/C(=C\c1ccccc1)C(=O)c1cc(C(C)=O)c(Nc2ccccc2)s1,-3.05*,.,.,-4.1,.,-3.9
COc1ccc(N/C=C(/C2=CC(=O)C=CC2=O)[N+](=O)[O-])cc1,.,.,58.1*,.,.,.
COc1ccc(-c2c(C)n([O-])c3c([n+]2=O)CCC3)cc1,.,.,104.2*,.,.,.
O=C(CN1C(=O)/C(=C/c2ccccc2Cl)SC1=S)Nc1cccc(C(=O)O)c1,.,.,-13.6,.,.,.
Fc1ccc2[nH]c3c(N4CCN(c5ccccc5)CC4)ncnc3c2c1,-3.37*,17.0,10.2,.,.,.
O=C(Nc1ccc2ccccc2c1)c1cn(-c2ccccc2)nc1-c1cccs1,-1.73,.,.,-7.8,.,-11.1
SMILES,PTK2B oligo ant,AP ELISA ortho,HePTP inh,Plk1 PBD FP,HEK293 NFkB inh,PLK1 inh
Cc1ccc(NC(=O)C2CCCN2S(=O)(=O)c2ccc3c(c2)CCC(=O)N3)cc1Cl (centres undefined),.,19.7,9.0,-22.3,11.4,66.6*
Cc1ccc2c(Cl)c(C(=O)Nc3ccccn3)sc2c1,.,.,-12.4,.,.,.
CC1(C)C(c2ccco2)=[N+]([O-])C2(CCCCC/C2=N\O)N1O (centres undefined),.,.,-10.7,.,.,.
CCN(CC)c1ccc(C=Nc2ccc(Sc3ccc([N+](=O)[O-])cc3)cc2)cc1,.,.,4.1,.,.,.
Cc1ccc(OCCSc2ncnc3nc[nH]c23)cc1,-0.73,.,2.8,-9.7,.,55.8*
COc1ccc(C(c2nnnn2Cc2ccccc2)N2CCN(c3nc4ccccc4s3)CC2)cc1 (centres undefined),-4.09*,16.8,3.1,.,14.5,.
CCOC(=O)c1oc2cc(O)ccc2c(=O)c1-c1ccccc1OC,-0.74,2.3,5.5,10.8,5.3,-0.6
O=[N+]([O-])c1cccc(CN2CCN(S(=O)(=O)c3ccc(Cl)cc3)CC2)c1,.,.,101.7*,.,.,.
Cc1ccc(OCCCc2c(C)n[nH]c2C)c(C)c1,.,.,-2.3,.,.,.
CN(Cc1ccccc1)c1oc(COc2ccccc2F)nc1C#N,.,4.6,-6.9,-13.0,4.1,69.2*
Cc1oc(-c2ccccc2)nc1CS(=O)CC(=O)N1CCc2ccccc2C1 (centres undefined),.,22.7,7.6,33.1,12.4,65.6*
